Reference: ChEMBL document CHEMBL1152797, “Design and synthesis of 4-methoxyphenylacetic acid esters as 15-lipoxygenase inhibitors and SAR comparative studies of them” (Bioorg Med Chem, 2009)
Active and inactive are the calls of the source. The calls are words filed in the database; no cut-off is given here.

Columns and labels:
[1] = Inhibition of 15-lipoxygenase form soybean; parameters: species or system Glycine max
Glycine max = assay: Inhibition of 15-lipoxygenase form soybean at 200 uM
[2] = Inhibition of human recombinant 15-lipoxygenase b
Outline: (§1)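 Human recombinant 15-LO (a or b), expressed in E. coli, at 10 µg/mL final in 50 mM Tris–HCl, pH 7.2. Linoleic acid substrate at 134 µM final, 20 ± 1 °C, compounds in DMSO (1% final). Absorbance read at 234 nm over 60–120 s against an inhibitor-plus-substrate blank. Triplicates, at least six controls; IC50 interpolated linearly near 50% activity.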

[3] = Inhibition of human recombinant 15-lipoxygenase a; outline: as §1

Row | Structure (SMILES) | IC50 [1] | other results
1 | COC(=O)Cc1ccc(OC)cc1 | 56.2 µM | –
2 | COc1ccc(CC(=O)OCC(C)C)cc1 | 88.1 µM | –
3 | COc1ccc(CC(=O)OC2CCCC2)cc1 | 56.5 µM | –
4 | C=CCc1ccc(O)c(OC)c1 [EUGENOL] | 38.2 µM | –
5 | COc1ccc(CC(=O)OC(C)C)cc1 | 34.4 µM | –
6 | COc1ccc2c(c1)CCC(=O)C2 | – | Activity (Glycine max): inactive
7 | CCC(C)OC(=O)Cc1ccc(OC)cc1 (centres undefined) | 35.7 µM | –
8 | COc1ccc(CC(=O)OC2CCCCC2)cc1 | 64 µM | –
9 | C=CCc1ccc(OC)cc1 [ESTRAGOLE] | 64.1 µM | –
10 | C=CCc1ccc(OC)c(OC)c1 [METHYLEUGENOL] | 96.1 µM | –
11 | CCCOC(=O)Cc1ccc(OC)cc1 | 11.6 µM | –
12 | CCOC(=O)Cc1ccc(OC)cc1 | 32 µM | IC50 [2]: 63.2 µM; IC50 [3]: 56.7 µM
13 | CCC(=O)Cc1ccc(OC)cc1 | 33 µM | –
14 | C=C(C)Cc1ccc(OC)cc1 | 137 µM | –
15 | C=C1CCc2cc(OC)ccc2C1 | – | Activity (Glycine max): inactive
16 | C=C(CC)Cc1ccc(OC)cc1 | 145 µM | –
17 | CCCCCOC(=O)Cc1ccc(OC)cc1 | 1.9 µM | IC50 [2]: 11.7 µM; IC50 [3]: 30.9 µM
18 | CCCCOC(=O)Cc1ccc(OC)cc1 | 3.8 µM | –
19 | COc1ccc(CC(=O)OC(C)(C)C)cc1 | 38.7 µM | –
20 | CCCCCCOC(=O)Cc1ccc(OC)cc1 | 35 µM | –
